Experimental data from ChEMBL document CHEMBL2034858, “An efficient one-pot synthesis, structure, antimicrobial and antioxidant investigations of some novel quinolyldibenzo[b,e][1,4]diazepinones” (2012).
In brackets after ≈: the same amount, converted by molar mass.

Tests used:
[1] = Antioxidant activity assessed as ascorbic acid equivalent/100g at 200 ug/mL by FRAP assay; type: functional
[2] = tested on: Salmonella typhi; test: Antibacterial activity against Salmonella typhi MTCC 98 after 24 hrs by micro-broth dilution method; type: functional, Salmonella enterica subsp. enterica serovar Typhi; settings: Salmonella enterica, MTCC 98, 24 h
[3] = tested on: Escherichia coli; test: Antibacterial activity against Escherichia coli MTCC 443 after 24 hrs by micro-broth dilution method; type: functional; settings: MTCC 443, 24 h
[4] = tested on: Mycobacterium tuberculosis; test: Antitubercular activity against Mycobacterium tuberculosis H37Rv at 250 ug/mL; type: functional; settings: read-out: GI
How it was run: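 M. tuberculosis H37Rv tested on conventional L.J. (Löwenstein–Jensen) medium; activity read as percent growth inhibition.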

[5] = tested on: Vibrio cholerae; test: Antibacterial activity against Vibrio cholerae MTCC 3906 after 24 hrs by micro-broth dilution method; type: functional; settings: MTCC 3906, 24 h
[6] = tested on: Aspergillus fumigatus; test: Antifungal activity against Aspergillus fumigatus MTCC 3008 after 48 hrs by micro-broth dilution method; type: functional
[7] = tested on: Clostridium tetani; test: Antibacterial activity against Clostridium tetani MTCC 449 after 24 hrs by micro-broth dilution method; type: functional; settings: MTCC 449, 24 h
[8] = tested on: Streptococcus pneumoniae; test: Antibacterial activity against Streptococcus pneumoniae MTCC 1936 after 24 hrs by micro-broth dilution method; type: functional; settings: MTCC 1936, 24 h
[9] = tested on: Bacillus subtilis; test: Antibacterial activity against Bacillus subtilis MTCC 441 after 24 hrs by micro-broth dilution method; type: functional; settings: MTCC 441, 24 h
[10] = tested on: Candida albicans; test: Antifungal activity against Candida albicans MTCC 227 after 48 hrs by micro-broth dilution method; type: functional
[11] = tested on: Mycobacterium tuberculosis; test: Antitubercular activity against Mycobacterium tuberculosis H37Rv at > 256 ug/mL; type: functional

Row | Molecule | Activity [1] [mmol] | MIC [2] [mg/L] | MIC [3] [mg/L] | inhibition of growth at 250 µg/mL [4] [%] | MIC [5] [mg/L] | MIC ([6]; MTCC 3008, 48 h) [mg/L] | MIC [7] [mg/L] | MIC [8] [mg/L] | MIC [9] [mg/L] | MIC ([10]; MTCC 227, 48 h) [mg/L] | growth inhibition (GI) [11] [%] | MIC [6] [mg/L] | MIC [10] [mg/L]
1 | C=CCN1c2ccccc2NC2=C(C(=O)CCC2)C1c1cc2ccc(Cl)cc2n(CC=C)c1=O (centres undefined) | 361 | 200 (≈ 424 µM) | 62.5 (≈ 132 µM) | 76 | 250 (≈ 530 µM) | > 250 | 500 (≈ 1060 µM) | > 250 | 250 (≈ 530 µM) | > 250 | – | – | –
2 | C=CCn1c(=O)c(C2Nc3ccccc3NC3=C2C(=O)CC(C)(C)C3)cc2cc(C)ccc21 (centres undefined) | 462 | 250 (≈ 569 µM) | > 250 | 96 | 250 (≈ 569 µM) | 250 (≈ 569 µM) | 500 (≈ 1140 µM) | 250 (≈ 569 µM) | 200 (≈ 455 µM) | > 250 | – | – | –
3 | O=C(N[C@H](CO)[C@H](O)c1ccc([N+](=O)[O-])cc1)C(Cl)Cl [CHLORAMPHENICOL] | – | 50 (≈ 155 µM) | 50 (≈ 155 µM) | – | 50 (≈ 155 µM) | – | 50 (≈ 155 µM) | 50 (≈ 155 µM) | 50 (≈ 155 µM) | – | – | – | –
4 | C=CCn1c(=O)c(C2Nc3ccccc3NC3=C2C(=O)CCC3)cc2cc(C)ccc21 (centres undefined) | 499 | 250 (≈ 608 µM) | 250 (≈ 608 µM) | 58 | 500 (≈ 1220 µM) | > 250 | 100 (≈ 243 µM) | > 250 | 250 (≈ 608 µM) | > 250 | – | – | –
5 | Clc1ccc(COC(Cn2ccnc2)c2ccc(Cl)cc2Cl)c(Cl)c1 (centres undefined) [MICONAZOLE] | – | – | – | – | – | – | – | – | – | – | 99 | – | –
6 | C=CCn1c(=O)c(C2Nc3ccccc3NC3=C2C(=O)CCC3)cc2ccc(Cl)cc21 (centres undefined) | 490 | 250 (≈ 579 µM) | 100 (≈ 232 µM) | < 50 | 250 (≈ 579 µM) | > 250 | 250 (≈ 579 µM) | 250 (≈ 579 µM) | 250 (≈ 579 µM) | > 250 | – | – | –
7 | CC1(C)S[C@@H]2[C@H](NC(=O)[C@H](N)c3ccccc3)C(=O)N2[C@H]1C(=O)O [AMPICILLIN] | – | 100 (≈ 286 µM) | 100 (≈ 286 µM) | – | 100 (≈ 286 µM) | – | 250 (≈ 715 µM) | 100 (≈ 286 µM) | 250 (≈ 715 µM) | – | – | – | –
8 | C=CCN1c2ccccc2NC2=C(C(=O)CC(C)(C)C2)C1c1cc2cc(C)ccc2n(CC=C)c1=O (centres undefined) | 292 | 200 (≈ 417 µM) | 100 (≈ 208 µM) | < 50 | > 250 | 250 (≈ 521 µM) | 250 (≈ 521 µM) | 250 (≈ 521 µM) | > 250 | > 250 | – | – | –
9 | NYSTATIN | – | – | – | – | – | – | – | – | – | – | – | 100 | 100
10 | Cc1ncc([N+](=O)[O-])n1CCO [METRONIDAZOLE] | – | – | – | – | – | – | – | – | – | – | 99 | – | –
11 | COC1=CC(=O)C[C@@H](C)[C@]12Oc1c(Cl)c(OC)cc(OC)c1C2=O [GRISEOFULVIN] | – | – | – | – | – | 100 (≈ 283 µM) | – | – | – | 500 (≈ 1420 µM) | – | – | –
12 | C=CCn1c(=O)c(C2Nc3ccccc3NC3=C2C(=O)CC(C)(C)C3)cc2ccccc21 (centres undefined) | 324 | > 250 | 200 (≈ 470 µM) | < 50 | > 250 | > 250 | 200 (≈ 470 µM) | > 250 | > 250 | > 250 | – | – | –
13 | C=CCN1c2ccccc2NC2=C(C(=O)CC(C)(C)C2)C1c1cc2ccc(C)cc2n(CC=C)c1=O (centres undefined) | 358 | 250 (≈ 521 µM) | 200 (≈ 417 µM) | 67 | > 250 | > 250 | 250 (≈ 521 µM) | 250 (≈ 521 µM) | 250 (≈ 521 µM) | > 250 | – | – | –
14 | C=CCN1c2ccccc2NC2=C(C(=O)CC(C)(C)C2)C1c1cc2ccc(Cl)cc2n(CC=C)c1=O (centres undefined) | 401 | > 250 | > 250 | < 50 | 500 (≈ 1000 µM) | > 250 | 500 (≈ 1000 µM) | > 250 | > 250 | > 250 | – | – | –
15 | C=CCn1c(=O)c(C2Nc3ccccc3NC3=C2C(=O)CCC3)cc2ccc(C)cc21 (centres undefined) | 499 | 100 (≈ 243 µM) | 62.5 (≈ 152 µM) | 75 | 100 (≈ 243 µM) | 250 (≈ 608 µM) | 500 (≈ 1220 µM) | > 250 | 200 (≈ 486 µM) | > 250 | – | – | –
16 | C=CCn1c(=O)c(C2Nc3ccccc3NC3=C2C(=O)CC(C)(C)C3)cc2ccc(C)cc21 (centres undefined) | 270 | 250 (≈ 569 µM) | 250 (≈ 569 µM) | 91 | > 250 | > 250 | 250 (≈ 569 µM) | > 250 | 250 (≈ 569 µM) | > 250 | – | – | –
17 | CCn1cc(C(=O)O)c(=O)c2cc(F)c(N3CCNCC3)cc21 [NORFLOXACIN] | – | 10 (≈ 31.3 µM) | 10 (≈ 31.3 µM) | – | 10 (≈ 31.3 µM) | – | 50 (≈ 157 µM) | 10 (≈ 31.3 µM) | 100 (≈ 313 µM) | – | – | – | –
18 | C=CCN1c2ccccc2NC2=C(C(=O)CCC2)C1c1cc2ccc(C)cc2n(CC=C)c1=O (centres undefined) | 382 | 200 (≈ 443 µM) | > 250 | 64 | 100 (≈ 221 µM) | > 250 | 500 (≈ 1110 µM) | > 250 | 250 (≈ 554 µM) | 250 (≈ 554 µM) | – | – | –
19 | OC(Cn1cncn1)(Cn1cncn1)c1ccc(F)cc1F [FLUCONAZOLE] | – | – | – | – | – | – | – | – | – | – | 99 | – | –
20 | C=CCN1c2ccccc2NC2=C(C(=O)CCC2)C1c1cc2cc(C)ccc2n(CC=C)c1=O (centres undefined) | 499 | 250 (≈ 554 µM) | 250 (≈ 554 µM) | < 50 | 250 (≈ 554 µM) | 250 (≈ 554 µM) | 250 (≈ 554 µM) | > 250 | 200 (≈ 443 µM) | > 250 | – | – | –
21 | O=C(O)c1cn(C2CC2)c2cc(N3CCNCC3)c(F)cc2c1=O [CIPROFLOXACIN] | – | 25 (≈ 75.4 µM) | 25 (≈ 75.4 µM) | – | 25 (≈ 75.4 µM) | – | – | 50 (≈ 151 µM) | – | – | – | – | –
22 | C=CCn1c(=O)c(C2Nc3ccccc3NC3=C2C(=O)CCC3)cc2ccccc21 (centres undefined) | 347 | 250 (≈ 629 µM) | 200 (≈ 503 µM) | < 50 | 200 (≈ 503 µM) | > 250 | 250 (≈ 629 µM) | 200 (≈ 503 µM) | 250 (≈ 629 µM) | > 250 | – | – | –
23 | C=CCn1c(=O)c(C2Nc3ccccc3NC3=C2C(=O)CC(C)(C)C3)cc2ccc(Cl)cc21 (centres undefined) | 328 | 100 (≈ 217 µM) | 250 (≈ 544 µM) | 62 | > 250 | > 250 | 250 (≈ 544 µM) | > 250 | 250 (≈ 544 µM) | > 250 | – | – | –
24 | C=CCN1c2ccccc2NC2=C(C(=O)CCC2)C1c1cc2ccccc2n(CC=C)c1=O (centres undefined) | 389 | 250 (≈ 571 µM) | > 250 | 51 | 100 (≈ 229 µM) | 250 (≈ 571 µM) | 200 (≈ 457 µM) | 100 (≈ 229 µM) | 100 (≈ 229 µM) | > 250 | – | – | –
25 | C=CCN1c2ccccc2NC2=C(C(=O)CC(C)(C)C2)C1c1cc2ccccc2n(CC=C)c1=O (centres undefined) | 266 | > 250 | 250 (≈ 537 µM) | < 50 | > 250 | > 250 | 500 (≈ 1070 µM) | > 250 | > 250 | 250 (≈ 537 µM) | – | – | –
